Measurements published in ChEMBL document CHEMBL1123673, “Comparison of aminoglycoside antibiotics with respect to uptake and lethal activity in Escherichia coli” (J Med Chem, 1987).

Legend:
[1] = (§1) Lethal dose required to kill 90% of the Escherichia coli K12 (ATCC 25868) cell population; type: ADME
Summary of the method: (§2)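 E. coli K12 in tryptone-peptone broth at 37 °C, OD600 0.20, exposed 20 min at 37 °C to antibiotic; pellets resuspended to OD600 0.10–0.15 in TPB, serially diluted, plated on tryptone-peptone agar, colonies counted after overnight at 37 °C. Value is the concentration killing 90% of the population.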

[2] = system: Escherichia coli; assay: Estimated rate of [3H]DHS uptake in Escherichia coli K12 (ATCC 25868); type: functional; set-up: unit not given here
Summary of the method: (§3)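 Cultures in tryptone-peptone broth at 37 °C with shaking, grown from OD600 ~0.05 to 0.20, then preexposed to antibiotic for 20 min at 37 °C. Cells pelleted, resuspended in equal volume fresh broth, pulsed 5.0 min at 37 °C with [3H]DHS (1.0 µCi/mL, 3.8 Ci/mmol). Samples filtered, washed with 0.1 M LiCl, scintillation counted. C50 = half-maximal rate estimated from dose-response curves.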

[3] = (§4) Percent killing of the total Escherichia coli K12 (ATCC 25868) cells at the C50 concentration was determined.; type: ADME
[4] = system: Escherichia coli; assay: Concentration required for half maximum rate of enhanced [3H]DHS (Dihydrostreptomycin) uptake in Escherichia coli K12 (ATCC 25868)was estimated from dose-response curves; type: functional; summary of the method: as §3
[5] = system: Escherichia coli;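 further: escherichia coli cells, read-out is the rate of enhanced [3H]DHS uptake, C50 being the level that yields half of the maximal rate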
[6] = system: Escherichia coli; assay: Estimated rate of [3H]DHS (Dihydrostreptomycin) uptake in Escherichia coli K12 (ATCC 25868) [pmol/min (optical density unit)E-1] at the C50 was determined.; type: functional; summary of the method: as §3
[7] = system: Escherichia coli; assay: Estimated rate of [3H]DHS (Dihydrostreptomycin) uptake in Escherichia coli K12 (ATCC 25868) [pmol/min (optical density unit)E-1] at the C50 was determined.; OD means optical density; type: functional
Summary of the method: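 E. coli K12 grown in tryptone-peptone broth at 37 °C with shaking to OD600 0.20, preexposed 20 min at 37 °C to antibiotic across a dose range; cells pelleted, resuspended in TPB, given [3H]DHS (1.0 µCi/mL, 3.8 Ci/mmol) for 5.0 min at 37 °C; filtered, washed with 0.1 M LiCl, scintillation counted. Rate read at C50 (half-maximal induced rate) from dose-response curves.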

[8] = as §4; type: functional
[9] = as §1; type: functional; summary of the method: as §2
[10] = system: Escherichia coli; assay: Estimated rate of [3H]DHS (Dihydrostreptomycin) uptake in Escherichia coli K12 (ATCC 25868) [pmol/min (optical density unit)E-1] at the C50 was determined;OD means optical density; type: functional; summary of the method: as §3
[11] = (§5) Percent killing of the total Escherichia coli K12 (ATCC 25868)cells at the C50 concentration was determined.; type: ADME
[12] = as §5; type: functional

| Compound | LD90 [1] | Uptake at C50 [2] | Kill at C50 [3] | C50 [5] | further results |
| --- | --- | --- | --- | --- | --- |
| CNC1C(OC2OC(CO)C(N)C(O)C2O)OC2CC(NC(=O)C(O)CCN)C(OC3C(N)CC(N)C(O)C3O)OC2C1O (centres undefined) | 0.72 µM | 2.6 | 93% | – | C50 [4]: 0.84 µM |
| CNC1C(OC2OC(CO)C(N)C(O)C2O)OC2CC(NC(=O)CN)C(OC3C(N)CC(N)C(O)C3O)OC2C1O (centres undefined) | 0.83 µM | 3.3 | 53% | 0.45 µM | – |
| NCC1CCC(N)C(OC2C(N)CC(N)C(OC3OC(CO)C(O)C(N)C3O)C2O)O1 (centres undefined) | 0.89 µM | 8.1 | 74% | – | – |
| CNC1C(OC2OC(CO)C(N)C(O)C2O)OC2CC(N)C(OC3C(N)CC(NC(=O)CN)C(O)C3O)OC2C1O (centres undefined) | 0.84 µM | 2.1 | 94% | – | C50 [4]: 1.1 µM |
| NCC1OC(OC2C(N)CC(NC(=O)C3(O)CNC3)C(OC3OC(CO)C(O)C(N)C3O)C2O)C(N)CC1O (centres undefined) | 0.63 µM | 4.4 | 50% | 0.12 µM | – |
| COC1C(O)C(N)C(OC2OC([C@H](C)N)CCC2N)C(O)C1N(C)C(=O)CN (some centres undefined) | 0.7 µM | 5.6 | 93% | 0.86 µM | – |
| CNC1C(O)C(OC2C(N)CC(N)C(OC3OC(C(C)N)CCC3N)C2O)OCC1(C)O (centres undefined) | 0.14 µM | – | 98% | – | Uptake at C50 [6]: 6.5; C50 [4]: 0.26 µM |
| NC[C@H]1O[C@H](O[C@@H]2[C@@H](O)[C@H](O[C@@H]3[C@H](O)[C@H](N)C[C@@H](N)[C@H]3O[C@H]3O[C@@H](CO)[C@@H](O)C[C@@H]3N)O[C@@H]2CO)[C@@H](N)[C@@H](O[C@H]2O[C@H](CO)[C@@H](O)[C@H](O)[C@@H]2O)[C@@H]1O | 0.88 µM | 4.4 | 78% | 0.57 µM | – |
| NCC1OC(OC2C(N)CC(NC(=O)C3(O)CCNC3)C(OC3OC(CO)C(O)C(N)C3O)C2O)C(N)CC1O (centres undefined) | 0.31 µM | 4.4 | 65% | 0.12 µM | – |
| CNC1C(OC2OC(CO)C(N)C(O)C2O)OC2CC(N)C(OC3C(N)CC(NC(=O)C(O)CCN)C(O)C3O)OC2C1O (centres undefined) | 1.2 µM | 2.4 | 53% | – | C50 [4]: 0.39 µM |
| CN(C)[C@@H]1C(O)=C(C(N)=O)C(=O)[C@@]2(O)C(O)=C3C(=O)c4c(O)cccc4[C@@](C)(O)[C@H]3C[C@@H]12 | – | – | – | > 50 µM | – |
| CN1C(NC2OC(CO)C(OC(N)=O)C(O)C2NC(=O)CC(N)CCCN)=N[C@@H]2[C@H](O)CNC(=O)[C@H]21 (some centres undefined) | – | 4.1 | – | 0.1 µM | – |
| CN[C@@H]1[C@H](O)[C@H](NC)[C@H]2O[C@@]3(O)C(=O)C[C@@H](C)O[C@H]3O[C@@H]2[C@H]1O | – | – | – | > 10 µM | – |
| CN[C@H]1C[C@@H](N)[C@H](O)[C@@H](O[C@@H]2O[C@H](CO)[C@H](O)[C@H]3O[C@@]4(O[C@H]23)O[C@H]([C@H](N)CO)[C@H](O)[C@H](O)[C@H]4O)[C@@H]1O | – | – | – | > 50 µM | – |
| NCCCCNCCCN | – | – | – | > 50 µM | – |
| NC[C@@H]1O[C@@H](O[C@H]2[C@H](O)[C@@H](O[C@H]3O[C@H](CO)[C@@H](O)[C@H](N)[C@H]3O)[C@H](N)C[C@@H]2N)[C@@H](O)[C@H](O)[C@H]1O | – | 3.5 | – | 0.95 µM | – |
| O=C(N[C@H](CO)[C@H](O)c1ccc([N+](=O)[O-])cc1)C(Cl)Cl | – | – | – | > 50 µM | – |

| Compound | LD90 [1] | Uptake at C50 [2] | Kill at C50 [3] | C50 [5] | further results |
| --- | --- | --- | --- | --- | --- |
| 4-Amino-N-[5-amino-4-(3-amino-6-aminomethyl-4,5-dihydroxy-tetrahydro-pyran-2-yloxy)-3-(3,4-dihydroxy-5-hydroxymethyl-tetrahydro-furan-2-yloxy)-2-hydroxy-cyclohexyl]-2-hydroxy-butyramide (Butirosin) | – | 4 | – | 0.13 µM | – |
| NCC[C@H](O)C(=O)N[C@@H]1C[C@H](N)[C@@H](O[C@H]2O[C@H](CN)[C@@H](O)[C@H](O)[C@H]2O)[C@H](O)[C@H]1O[C@H]1O[C@H](CO)[C@@H](O)[C@H](N)[C@H]1O (stereo in doubt) | – | – | – | 0.21 µM | Uptake at C50 [7]: 4.7 |
| NCC[C@H](O)C(=O)N[C@@H]1C[C@H](N)[C@@H](O[C@H]2O[C@H](CN)[C@@H](O)[C@H](O)[C@H]2O)[C@H](O)[C@H]1O[C@H]1O[C@H](CO)[C@@H](O)[C@H](N)[C@H]1O (stereo in doubt) [AMIKACIN] | – | – | – | – | Kill at C50 [8]: 76%; LD90 [9]: 0.32 µM |
| CN[C@@H]1[C@@H](O[C@H]2O[C@H](CO)[C@@H](N)[C@H](O)[C@H]2O)OC2C[C@@H](N)[C@@H](O[C@H]3[C@H](O)[C@@H](O)[C@H](N)C[C@@H]3N)OC2[C@@H]1O (some centres undefined) [APRAMYCIN] | 0.67 µM | – | 95% | 0.87 µM | Uptake at C50 [10]: 4 |
| NC[C@H]1O[C@H](O[C@H]2[C@H](O)[C@@H](O[C@H]3O[C@H](CO)[C@@H](O)[C@H](N)[C@H]3O)[C@H](N)C[C@@H]2N)[C@H](N)[C@@H](O)[C@@H]1O [BEKANAMYCIN] | 1.1 µM | 6.8 | – | 0.27 µM | Kill at C50 [11]: 31% |
| NC[C@@H]1O[C@H](O[C@H]2[C@@H](O)[C@H](O[C@@H]3[C@@H](O)[C@H](N)C[C@H](N)[C@H]3O[C@H]3O[C@H](CN)[C@@H](O)[C@H](O)[C@H]3N)O[C@@H]2CO)[C@H](N)[C@@H](O)[C@@H]1O [FRAMYCETIN] | 0.46 µM | 1.6 | 82% | 0.34 µM | – |
| CN[C@@H]1[C@@H](O)[C@@H](O[C@@H]2[C@@H](O)[C@H](O[C@H]3O[C@H]([C@@H](C)NC)CC[C@H]3N)[C@@H](N)C[C@H]2N)OC[C@]1(C)O [GENTAMICIN C1] | 0.25 µM | – | 85% | 0.21 µM | Uptake at C50 [7]: 5.5 |
| NC[C@H]1O[C@H](O[C@H]2[C@H](O)[C@@H](O[C@H]3O[C@H](CO)[C@@H](O)[C@H](N)[C@H]3O)[C@H](N)C[C@@H]2N)[C@H](O)[C@@H](O)[C@@H]1O [KANAMYCIN A] | 0.85 µM | – | 93% | – | – |
| NC[C@@H]1O[C@H](O[C@H]2[C@@H](O)[C@H](O[C@@H]3[C@@H](O)[C@H](N)C[C@H](N)[C@H]3O[C@H]3O[C@H](CO)[C@@H](O)C[C@H]3N)O[C@@H]2CO)[C@H](N)[C@@H](O)[C@@H]1O[C@H]1O[C@H](CO)[C@@H](O)[C@H](O)[C@@H]1O [LIVIDOMYCIN] | 0.87 µM | 5.5 | – | 0.18 µM | Kill at C50 [11]: 40% |
| CCN[C@@H]1C[C@H](N)[C@@H](O[C@H]2OC(CN)=CC[C@H]2N)[C@H](O)[C@H]1O[C@H]1OC[C@](C)(O)[C@H](NC)[C@H]1O [NETILMICIN] | 0.38 µM | 5.8 | 86% | 0.32 µM | – |
| NC[C@@H]1O[C@H](O[C@H]2[C@@H](O)[C@H](O[C@@H]3[C@@H](O)[C@H](N)C[C@H](N)[C@H]3O[C@H]3O[C@H](CO)[C@@H](O)[C@H](O)[C@H]3N)O[C@@H]2CO)[C@H](N)[C@@H](O)[C@@H]1O [PAROMOMYCIN] | 0.78 µM | 3.9 | – | 0.32 µM | Kill at C50 [11]: 61% |
| NC[C@H]1O[C@H](O[C@H]2[C@H](O[C@@H]3O[C@H](CO)[C@@H](O)[C@H]3O)[C@@H](O)[C@H](N)C[C@@H]2N)[C@H](N)[C@@H](O)[C@@H]1O [RIBOSTAMYCIN] | 0.17 µM | 2.6 | 99% | 1.2 µM | – |
| CN[C@@H]1[C@@H](O)[C@@H](O[C@@H]2[C@@H](O)[C@H](O[C@H]3OC(CN)=CC[C@H]3N)[C@@H](N)C[C@H]2N)OC[C@]1(C)O [SISOMICIN] | 0.49 µM | 7 | 77% | 0.31 µM | – |
| CN[C@@H]1[C@H](O[C@H]2[C@H](O[C@H]3[C@H](O)[C@@H](O)[C@H](N=C(N)N)[C@@H](O)[C@@H]3N=C(N)N)O[C@@H](C)[C@]2(O)C=O)O[C@@H](CO)[C@H](O)[C@H]1O [STREPTOMYCIN] | – | 5.8 | – | 0.34 µM | Kill at C50 [12]: 88%; LD90 [9]: 0.36 µM |
| NC[C@H]1O[C@H](O[C@H]2[C@H](O)[C@@H](O[C@H]3O[C@H](CO)[C@@H](O)[C@H](N)[C@H]3O)[C@H](N)C[C@@H]2N)[C@H](N)C[C@@H]1O [TOBRAMYCIN] | 0.71 µM | 8.3 | – | – | Kill at C50 [11]: 54%; C50 [4]: 0.24 µM |
| GENTAMICIN [listing 1 of 2 here] | 0.43 µM | – | – | – | Kill at C50 [11]: 72% |
| GENTAMICIN [listing 2 of 2 here] | – | 7.3 | – | 0.24 µM | – |
